These compounds were tested on E. coli BW25113 ΔtolC growth inhibition, OD615 (assay: E. coli ΔtolC antibacterial growth inhibition – strain BW25113 ΔtolC::kan, dose response (AID 617)).
Method in brief: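 system = E. coli BW25113 tolC deletion strain (ΔtolC::kan), whole bacterial cells | technique = optical density (absorbance) at 615 nm | dosing = compounds in serially diluted dose-response series | times = bacterial growth with compound for 20 h, 37 °C | evaluation = growth-inhibition IC50 from four-parameter logistic curve, bounds set to 0% and 100%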

Row | SMILES | IC50 [µM]
1 | N#Cc1nc(Cc2cccc3ccccc23)oc1NCc1ccc(F)cc1 | 11.7
2 | N#Cc1nc(COc2ccc(Cl)cc2)oc1N1CCCCCC1 | 8.68
3 | COc1cc(NS(=O)(=O)c2ccc(NC(=O)COc3ccccc3Cl)cc2)nc(OC)n1 | 24.6
4 | Cn1cccc1C(=O)Nc1nc(-c2ccccn2)cs1 | 2.42
5 | N#Cc1nc(COc2ccc(F)cc2)oc1N1CCN(Cc2ccccc2)CC1 | 14.4
6 | CCOc1ccc(Nc2cc(C)nc(-n3nc(C)cc3C)n2)cc1 | 4.19
7 | COC(=O)c1ccc(C2c3c(n[nH]c3C)C(=O)N2c2ccc(C)cc2)cc1 (stereo not given) | 4.38
8 | CC1=CC(C)(C)N(C(=O)CSc2nnc(-c3ccccc3)o2)c2ccc(C)cc21 | 16.3
9 | COC(=O)c1sccc1NC(=O)c1csc(C)c1 | 23.1
10 | COC(=O)c1ccc(O)c(Sc2cc(C(=O)OC)ccc2O)c1 | 1.91

From PubChem BioAssay AID617 (SRMLSC, 2007)
